# High-throughput results as filed in PubChem.
# PostGolgi ctrl: yeast control strain growth, post-Golgi counter-screen; efflux-deficient yeast background strain, growth absorbance A615, 16 h; inhibition, % at 10 µM; 98,000 tested, 5% active
# Yeast life ext: yeast lifespan extension. 130,000 tested, 0.68% active. inhibition of the nicotinamide effect, % at 10 µM. S. cerevisiae growth with nicotinamide, OD615; deaD strain in restrictive glucose medium;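 active = inhibition above a set limit, placed 3 SD over the median of all compounds, cut at about 26% in these data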;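 also: 0% = nicotinamide-treated wells and 100% = cells grown without nicotinamide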
#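 Assay system: DeaD-strain S. cerevisiae. Medium: CSMM-D glucose medium, restrictive. Reagent: nicotinamide, 1.5 mM, co-present with compound. Compound: 10 µM single point, 0.25% DMSO. Schedule: culture preincubation 4 h, compound exposure 48 h, both 30 °C. Detection: absorbance at 615 nm.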
# PostGolgi yeast: growth inhibition of a yeast mutant, post-Golgi transport screen; AID 739; 98,000 tested, 0.9% active; post-Golgi transport phenotypic cell assay; inhibition, % at 10 µM;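 also: yeast cells grown in 1536-well plates; yeast grown about 18 h at 30C before absorbance read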
# BB579 growth dn: yeast BB579 growth reduction in restrictive medium; S. cerevisiae BB579 growth, OD615, 48 h; inhibition, % at 10 µM; 140,000 tested, 0.51% active; AID 804;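 active = inhibition above a set limit, 3 SD over the mean compound inhibition, cut at about 44% in these data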
#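 System: Saccharomyces cerevisiae DeaD strain BB579, replicative lifespan model yeast | Buffer or medium: Restrictive glucose-based CSMM-D medium | Times: 4 h preincubation and 48 h exposure at 30 °C | Detection: OD615 turbidity measurement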
# * hit, by the source's call; x = no result shown. This excerpt belongs to a sample that is enriched for hits. Rule as the data show it, unless noted: active = inhibition above about 30%; inactive = the rest.
SMILES,PostGolgi ctrl,Yeast life ext,PostGolgi yeast,BB579 growth dn
COCCn1cc(C(=O)N2CCC3(CC2)OCCO3)c2c3ccccc3n(C)c2c1=O,1.1,-14.8,-3.5,-43.4
CCCC(C)C1C(C#N)=C(N)Oc2c1c(=O)oc1ccccc21 (stereo not given),36.2*,-4.9,6.1,-36.2
CCCCn1c(N)c(C(=O)NCCN2CCOCC2)c2nc3ccccc3nc21,7.5,-23.0,1.8,-44.5
Nc1c(C(=O)OCc2ccccc2)c2nc3ccccc3nc2n1Cc1cccs1,27.2,-24.0,7.4,-42.1
Cc1cc(C=C2C(=O)N(C)C(=S)N(C)C2=O)c(C)n1-c1cccnc1,x,51.3*,x,12.7
N#Cc1ccccc1Cn1cc(C(=O)c2ccco2)c2ccccc21,11.8,-5.6,-5.3,-11.7
O=C(c1ccco1)C12CN3CN(CN(C3)C1)C2,-6.8,-7.2,6.4,-19.2
Cc1ccc(N2C(=O)NC(=O)/C(=C/C=C/c3ccco3)C2=O)cc1,x,27.1*,x,-25.8
O=C(Cc1cccs1)N1CCC2(CC1)OCCO2,20.9,-1.9,2.6,-28.2
COP(=O)(OC)C(O)C(Cl)(Cl)Cl (stereo not given),x,3.6,x,-18.6
CC(=O)c1c(C)[nH]c(C(=O)N2CCC3(CC2)OCCO3)c1C,-2.7,-7.1,15.9,23.2
CCN1CCN(c2cc(N3CCCC3)c(F)cc2[N+](=O)[O-])CC1,x,1.3,x,-36.5
C=CC1CN2CCC1CC2c1[nH]c2ccccc2c1CCO (stereo not given),x,10.1,x,-30.7
CC1CCCC(C)N1/N=C/c1c[nH]c2ccc(Br)cc12 (stereo not given),x,-3.2,x,-30.2
CCC(=NCc1ccc2c(c1)OCO2)c1c(O)n(C2CCCCC2)c(=O)[nH]c1=O,66.9*,-5.0,21.5,-37.1
CSc1ccc(C(=O)C(C)(C)N2CCOCC2)cc1,14.6,0.9,8.8,-5.6
O=C1NC(=S)N(c2ccccc2F)C(=O)/C1=C\c1cccs1,x,6.4,x,73.1*
CCN(CC)P(=O)(NC(=O)C(Cl)(Cl)Cl)N(CC)CC.[Cl-].[Cl-].[Cl-].[Nd+3],8.6,-3.4,-3.6,-34.2
CCCCn1c(O)c(C(CC)=NCCc2ccccc2)c(=O)[nH]c1=O,54.9*,-13.7,24.0,-22.8
CCN(CC)CCCN=Cc1c(O)n(CCc2ccc(F)cc2)c(=O)[nH]c1=O,5.7,-3.3,5.7,-10.0
CCOCCCNC(=O)C1c2cc(OC)c(OC)cc2C(=O)N2CCCCC12 (stereo not given),x,1.4,x,-5.6
CCC(=O)c1cn(Cc2ccccc2C#N)c2ccccc12,30.8*,-9.8,6.6,-85.5
Cc1cccc(C)c1NC(=O)c1cccn(Cc2ccc3c(c2)OC(F)(F)O3)c1=O,75.2*,-16.8,-10.7,-36.6
CNC(=O)Oc1ccc(-c2cn3cc(Cl)ccc3n2)cc1,x,-5.2,x,-19.9
CC(=O)C1C2c3ccccc3O[C@@]1(C)N=c1s/c(=C/c3ccoc3)c(=O)n12 (stereo not given in full),x,6.0,x,-43.4
SMILES,PostGolgi ctrl,Yeast life ext,PostGolgi yeast,BB579 growth dn
O=C1CN=C(c2ccccc2)c2ccccc2N1Cc1ccc(C(F)(F)F)cc1,41.7*,-13.9,3.3,-33.4
O=C(CN1C(=O)CN=C(c2ccccc2Cl)c2cc(Cl)ccc21)NCc1ccco1,31.1*,-2.4,2.8,-21.3
CCCCCc1nc2c(c(=O)c3ccccc3n2C)c(=O)n1C1CCCCCC1,x,34.4*,x,15.0
O=c1[nH]c2ccccc2o1,x,-0.9,x,-3.5
Cc1c2ccncc2c(C)c2c1[nH]c1ccccc12,x,-7.5,x,99.9*
Cc1sc2ncn(CC(=O)NCCCC(=O)N3CCC4(CC3)OCCO4)c(=O)c2c1C,35.5*,-23.4,-13.0,-27.7
O=C(Cn1ncc2c3ccccc3n(Cc3ccccc3F)c2c1=O)N1CCC2(CC1)OCCO2,9.8,-17.1,54.6*,-14.7
O=C(Nc1cccc(C(F)(F)F)c1)c1cccn(Cc2ccc3c(c2)OC(F)(F)O3)c1=O,31.9*,-12.8,7.8,-71.9
COc1ccc(C2=NCC(=O)N(CC(=O)NCc3ccco3)c3sc4c(c32)CCCC4)cc1,8.4,-3.8,-4.5,2.8
N=C(N)c1c(O)n(C2CCCCC2)c(=O)n(C2CCCCC2)c1=O,53.2*,-0.1,8.1,-12.8
CCCCn1c(O)c(C=NCCCN(CC)CC)c(=O)[nH]c1=O,46.0*,-21.6,4.6,-25.6
CCOc1ccc(/C=C2/C(=O)NC(=O)N(CCc3ccc(F)cc3)C2=O)cc1,x,49.0*,x,-13.1
COc1ccc(-n2c(O)c(C(C)=NCc3ccco3)c(=O)[nH]c2=O)cc1,38.4*,-9.6,-4.2,-29.8
CCCCN1C(=O)/C(=C/C=C/c2ccco2)C(=O)NC1=S,x,25.1,x,-19.0
COc1ccc(C(=O)C(C)(C)NO)cc1,-1.8,9.4,7.5,51.6*
CCCCNC(=O)Nc1ccc(C(O)(C(=O)OCC)C(F)(F)F)cc1 (stereo not given),3.0,-2.9,-4.4,3.4
Cc1ccccc1-n1c(O)c(/C=N/N2CCOCC2)c(=O)[nH]c1=S,x,-1.2,x,-31.4
CCN(CCNc1ccc([N+](=O)[O-])c2cccnc12)S(=O)(=O)c1ccccc1,x,3.3,x,-30.7
